Fewer inactive variants are shown than the library holds.

B1: tRNA (parent)
chain: GUUCCGUUGGCGUAAUGGUAACGCGUCUCCCUCCUAAGGAGAAGACUGCGGGUUCGAGUCCCGUACGGAACG

Variants of B1 are the subject of this series. Description: yeast fitness relative to wild type (ratio to wild type); higher = fitter; tRNA-Arg(CCU), competitive growth, 37 C, YPD. In outline:
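Genotype frequency changes were the basis for Darwinian fitness relative to wild type. The frequencies came from 100-nucleotide paired-end sequencing of gene amplicons from the start population and each end population of pooled yeast strains with tRNA-Arg(CCU) gene variants at the native locus. Competition ran in YPD at 37°C for 24 hours in six replicates, genotypes needed ≥ 100 starting reads, and estimates < 0.5 were set to 0.5.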
As for U3C C34A G44A G52A C55U, the yeast fitness was 0.562.
For U3C C30U C55U G58A the value was at most 0.5.
For U3C A40U A69U the value was 0.755; for U3C C11U G12C, at most 0.5; for U3C A15U U16G U19A A43C A57U, at most 0.5.
Turning to U3C A37U, the yeast fitness is 0.806.
Under U3C A37G stands 0.784; under U3C C22G G52C G67C, at most 0.5; under U3A G12A U19A G38C G48A, at most 0.5.
Turning to U3A G9A A14C C55G, the yeast fitness was at most 0.5.
Take U3A U13C A69U: the yeast fitness was determined as 0.72.
Under U3A G17A C22U U35C A65G stands at most 0.5.
Under U3A C46A G67U stands 0.603; under U3C C27U C46A G50A C62U, 0.595.
For the variant U3C A40G C46A A69C, the yeast fitness is 0.706.
Under U3C A37G A42C A65C A69C stands at most 0.5; under U3C C4G A42G, 0.57.
U3C A21U: the yeast fitness was determined as 0.642.
U3C C49G A65U: the yeast fitness stood at 0.658.
In the case of U3C C30A C31G C49A C60U G67A, the yeast fitness is at most 0.5.
For U3A G12A U19A U64C the value was at most 0.5.
For the variant U3C C4G U28C A43C, the yeast fitness was at most 0.5.
Under U3A G12A U19A C60A A70C stands 0.569; under U3A G17C A20C U28A C46A C61A, at most 0.5; under U3C C11A A15C C24A C27A G41C, at most 0.5.
Consider U3A U32G G63C C66U, for which the yeast fitness was at most 0.5.
On to U3A G6A G25C A43C, for which the yeast fitness was found to be 0.614.
For U3A C34A C49U C55G the value was at most 0.5; for U3C C11A C27G C33A A43C C46A C62A C66U, at most 0.5; for U3C A36U G39A G52A, at most 0.5.
For the variant U3C A37C C49G, the yeast fitness was at most 0.5.
Under U3A G9C A20G C29A G56A G67U stands at most 0.5; under U3C A15C A36C U47A C62G, at most 0.5; under U3A C46G, 0.982.
For U3A C60A the value was 0.677; for U3C C46A G48A, 0.877.
Turning to U3C A15C G17C C24A C31U U35C G68A, the yeast fitness is at most 0.5.
For U3C C5U C24U A42C A57U the value was at most 0.5; for U3C A21U A69U, 0.537; for U3A U19A C33A C49U G52A, at most 0.5.
For U3A G56C the value was 0.716.
For U3A G56A the value was 1.02; for U3A C31U A40C, 0.566.
As to U3C A21U C66G, the yeast fitness was at most 0.5.
Under U3C C31U C62U stands 0.804; under U3C C11G A57G, at most 0.5; under U3C C24G G44A, at most 0.5.
For the variant U3C C11U C27G G52A, the yeast fitness was at most 0.5.
Consider U3A G17C A20C U28A, for which the yeast fitness was at most 0.5.
Under U3C A20G stands 0.917.
Under U3C C27U G48A C55A G63A stands at most 0.5; under U3A G6C C31A U47G C62A, at most 0.5; under U3C A14G C30U A45C C46G A69C, at most 0.5.
Under U3A U8A C27G stands at most 0.5.
With U3A G68A, the yeast fitness amounted to 0.854.
Under U3C C5A G17A A42G U64A stands at most 0.5; under U3C A45C C46G C49A A69U, at most 0.5.
For U3C A45C G67A the value was at most 0.5.
For U3C A14C A45C A65C the value was at most 0.5; for U3C C5G U19G C31A C46A, 0.663; for U3A U19A G58C, 0.675.
For the variant U3A C46G A70C, the yeast fitness worked out at 0.715.
For U3C C62A the value was 0.865; for U3A U19G G25A G67A, 0.56; for U3C A14U, 0.639.
For the variant U3C A14G, the yeast fitness amounted to 0.917.
For U3C A20U A69C the value was 0.749; for U3C C27G C33A C66G G67C, at most 0.5.
Under U3C C4U C60A C66G stands at most 0.5; under U3C A21U A37G G44A G63A, at most 0.5.
As to U3A G38A A40G A69U, the yeast fitness is at most 0.5.
Under U3A U19C C24U A37G C60G stands at most 0.5; under U3A G9A C30A A42U C49U U59C A69C, at most 0.5.
For U3A C31U U35G C62U the value was at most 0.5; for U3C C27U C31U, 0.787; for U3C A14G C24A G44A A65C, at most 0.5.
Regarding U3C, the yeast fitness is 0.996.
For U3A G10C A36U A40C A57C the value was at most 0.5; for U3C A15C G38A U54A A57U, at most 0.5; for U3C C31U G50A G58C C66U, at most 0.5.
Under U3C C4U A21G C46A stands 0.628.
Consider U3C A43C A69C, for which the yeast fitness was 0.762.
For U3C G6A G18C C30U C31U G48A C55G A65U the value was at most 0.5.
Consider U3C A14G C22A C27G G39C C62G, for which the yeast fitness is at most 0.5.
Under U3A G25C U47A stands 0.547.
Under U3C A20G U59C A69C stands 0.79; under U3C A40G C46A C62G A69U, at most 0.5; under U3C A37G A70U, 0.568.
For U3A U32A the value was 0.74; for U3A G48C U59C, 0.537; for U3C A70U, 1.01.
Turning to U3A G9A A37G G68C A69G, the yeast fitness is at most 0.5.
Under U3C A45C G48A stands 0.937; under U3A G44A, 0.807; under U3C G6A C29G G58A, at most 0.5.
U3C A37C A57G G68C: the yeast fitness is at most 0.5.
Under U3A G6A G12A A20G C22G U26A G48C G68U stands at most 0.5; under U3C A20C C46U, 1.06.
On to U3C A20G C33U A40G C62G A70U, for which the yeast fitness is at most 0.5.
Take U3A G10C A36U A40C A57G C60G: the yeast fitness is at most 0.5.
Consider U3A U26C A43C A70U, for which the yeast fitness is at most 0.5.
Under U3C C29U C30G G39C C60A stands at most 0.5; under U3A U53C, 0.668; under U3C C5G G38A, at most 0.5.
For U3C C11U C61G A65C the value was at most 0.5; for U3A G12A C24U A45U, at most 0.5; for U3C C5A, 0.89.
On to U3C C22U G23A, for which the yeast fitness was at most 0.5.
For U3A G9A U19A G44C C61U C62G the value was at most 0.5; for U3C C46A A70C, 1.12.
In the case of U3C C27U A42G G67A, the yeast fitness was at most 0.5.
For U3A G9A the value was 0.977; for U3A G9C, 0.567.
For U3C C27U C62U the value was 0.617; for U3A U35A, 0.658.
Regarding U3A U26C U53C, the yeast fitness is at most 0.5.
For U3C G6A U16C G17A the value was at most 0.5.
Under U3A U35C A57C stands at most 0.5; under U3C C5G C11G G48A A69G, at most 0.5.
Under U3C C24U A40G C46A stands 0.702; under U3A G9A A14G C66U, 0.575; under U3A G39A C55U U59G G68C, at most 0.5.
For U3A U13C G68A, the yeast fitness stood at 0.528.
For U3C C11A C33U C49A the value was at most 0.5; for U3A G9A C29G, 0.585.
For U3C C11A G25A C46G A57U the value was 0.504; for U3C C4U U64A, 0.617.
In the case of U3A G12C U13C C49U G56C, the yeast fitness is at most 0.5.
Under U3C A21G C30A C33G U59A C66U stands at most 0.5; under U3C C4G U8G A42G C62G A65C, at most 0.5.
For U3A G10C A36U A40C C60G, the yeast fitness came out at 0.569.
On to U3A U7G A14U G25A G41C C46U C61A, for which the yeast fitness was determined as 0.519.
Turning to U3C C11G C24G U54G, the yeast fitness is at most 0.5.
Under U3A G6A C46U stands 0.638; under U3C C46A G50A, 0.731.
Under U3C C11U C29U G67A A70U stands at most 0.5; under U3A U13G U47C A70C, at most 0.5; under U3C C55U C61A, at most 0.5.
On to U3A U19C C29A A36U, for which the yeast fitness was at most 0.5.
Under U3C C11U C22A C29G C33U U64C A70C stands at most 0.5; under U3A C31G A43U, 0.597.
Under U3A G6U G12C C22A stands at most 0.5.
For U3C C30G U64A A70C the value was at most 0.5.
For the variant U3C G6A G18C C30U C31U A65U, the yeast fitness was at most 0.5.
For U3C A15G C30G G56A G63C G67A the value was at most 0.5; for U3C C31G C34U G38A, at most 0.5.
Regarding U3C C11U U16C C30G C31G A37U, the yeast fitness is at most 0.5.
For U3C C5G C34A A37U G44A G51A C55A the value was at most 0.5.
For U3A G23C C46A C49A C61G the value was at most 0.5; for U3C C29G C33A, at most 0.5; for U3C C62U A69C, 0.756.
For U3A C33U A45U the value was 0.834; for U3C C30A C31U, 0.747; for U3C C30G A42C, at most 0.5.
U3C C30A: the yeast fitness was found to be 1.06.
Under U3C C49G G63C stands 0.617; under U3C C31U C34U U35A U53A G58A G68A, at most 0.5.
Regarding U3C C11U A65G, the yeast fitness turned out to be 0.732.
For U3C C30U A42G G58C the value was at most 0.5; for U3C C27U C46G, 0.789.
As to U3C C24U C46U C62U, the yeast fitness was at most 0.5.
For U3A U7C A15U G23C C27U G52A the value was at most 0.5; for U3C A15U C30U, 0.57; for U3C C30U G44A, 0.566.
For U3A C34U C49A G52A the value was 0.622; for U3C C46G A69C, 0.625.
Under U3A C31G A40U G41U stands at most 0.5.

The values are drawn from the RNAGym collection of RNA variant scans (doi:10.1126/science.aae0568).
